Experimental data from ChEMBL document CHEMBL4043093, “2-Oxo-3, 4-dihydropyrimido[4, 5-d]pyrimidinyl derivatives as new irreversible pan fibroblast growth factor receptor (FGFR) inhibitors” (Eur J Med Chem, 2017).

How the values were obtained:
[1] = Antiproliferative activity against human FGFR2-amplified SUM52 cells after 5 days by SRB assay; settings: SUM52, 120 h
[2] = test system: NCI-H520; assay: Antiproliferative activity against human FGFR1-amplified NCI-H520 cells after 7 days by SRB assay; settings: NCI-H520, 168 h
[3] = test system: SW780; assay: Antiproliferative activity against human FGFR3-amplified SW780 cells after 5 days by SRB assay; settings: SW780, 120 h
[4] = test system: NCI-H460; assay: Antiproliferative activity against human NCI-H460 cells after 5 days by SRB assay; assay type: functional, cell-based; settings: NCI-H460, 120 h
In short: (§1)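 Grown in α-MEM + 5% FBS at 37 °C, 5% CO2. Seeding per well: 3000 (H661), 1000 (PC9), 400 (H460, H1299), attached overnight. Cells were dosed with a 3-fold serial dilution from DMSO stocks for 5 days. Then cold TCA fixation, 0.4% SRB staining, solubilisation in 10 mM Tris pH 10.5, absorbance at 490 nm. IC50 was derived from the curves.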

[5] = test system: NCI-H661; assay: Antiproliferative activity against human NCI-H661 cells after 5 days by SRB assay; assay type: functional, cell-based; settings: NCI-H661, 120 h; in short: as §1
[6] = test system: PC-9; assay: Antiproliferative activity against human PC9 cells after 5 days by SRB assay; assay type: functional, cell-based; settings: PC-9, 120 h; in short: as §1
[7] = test system: L02; assay: Cytotoxicity against human HL7702 cells assessed as cell viability after 72 hrs by CCK-8 assay; assay type: cell-based; settings: L02, 72 h
In short: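 Log-phase HL7702 cells were plated at ~3000 cells/well and treated 24 h later with compound or vehicle for 72 h. CCK-8 was added for 3 h and OD450 minus OD650 measured. Viability = (As−Ac)/(Ab−Ac)×100, with Ac a cell-free blank and Ab the vehicle control.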

[8] = test system: NCI-H1299; assay: Antiproliferative activity against human NCI-H1299 cells after 5 days by SRB assay; assay type: functional, cell-based; settings: NCI-H1299, 120 h; in short: as §1
[9] = target: Fibroblast growth factor receptor 4 (Homo sapiens, UniProt P22455); assay: Inhibition of human recombinant His-tagged FGFR4 cytoplasmic domain ([…] residues) expressed in baculovirus using Tyr-4 peptide after 1 hr by FRET-based Z'-Lyte assay
[10] = target: Fibroblast growth factor receptor 3 (Homo sapiens, UniProt P22607); assay: Inhibition of human recombinant His-tagged FGFR3 cytoplasmic domain (399 to 806 residues) expressed in baculovirus using Tyr-4 peptide after 1 hr by FRET-based Z'-Lyte assay
Sequence of Fibroblast growth factor receptor 3 (P22607 whole entry, the tested form may be a part): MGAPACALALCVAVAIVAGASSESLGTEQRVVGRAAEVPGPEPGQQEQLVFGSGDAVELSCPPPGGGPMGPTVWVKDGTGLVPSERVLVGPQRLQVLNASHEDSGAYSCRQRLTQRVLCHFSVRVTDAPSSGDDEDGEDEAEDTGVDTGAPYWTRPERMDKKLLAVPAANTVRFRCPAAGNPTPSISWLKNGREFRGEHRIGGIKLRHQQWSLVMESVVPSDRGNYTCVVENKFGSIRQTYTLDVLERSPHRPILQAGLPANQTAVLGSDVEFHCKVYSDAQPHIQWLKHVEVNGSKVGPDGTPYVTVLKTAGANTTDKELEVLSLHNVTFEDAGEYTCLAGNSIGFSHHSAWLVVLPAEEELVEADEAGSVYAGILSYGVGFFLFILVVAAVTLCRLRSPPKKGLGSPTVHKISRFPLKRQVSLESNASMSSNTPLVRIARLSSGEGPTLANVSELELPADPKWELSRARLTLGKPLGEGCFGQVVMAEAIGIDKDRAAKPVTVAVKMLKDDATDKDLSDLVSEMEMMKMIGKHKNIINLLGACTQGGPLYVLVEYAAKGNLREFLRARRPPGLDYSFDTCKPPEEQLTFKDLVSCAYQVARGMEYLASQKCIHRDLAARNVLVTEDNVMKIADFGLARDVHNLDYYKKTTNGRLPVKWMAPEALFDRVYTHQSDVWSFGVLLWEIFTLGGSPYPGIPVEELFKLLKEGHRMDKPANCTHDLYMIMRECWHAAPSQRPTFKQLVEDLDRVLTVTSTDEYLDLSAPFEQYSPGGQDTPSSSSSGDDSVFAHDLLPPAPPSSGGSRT

Sequence of Fibroblast growth factor receptor 4 (P22455 whole entry, the tested form may be a part): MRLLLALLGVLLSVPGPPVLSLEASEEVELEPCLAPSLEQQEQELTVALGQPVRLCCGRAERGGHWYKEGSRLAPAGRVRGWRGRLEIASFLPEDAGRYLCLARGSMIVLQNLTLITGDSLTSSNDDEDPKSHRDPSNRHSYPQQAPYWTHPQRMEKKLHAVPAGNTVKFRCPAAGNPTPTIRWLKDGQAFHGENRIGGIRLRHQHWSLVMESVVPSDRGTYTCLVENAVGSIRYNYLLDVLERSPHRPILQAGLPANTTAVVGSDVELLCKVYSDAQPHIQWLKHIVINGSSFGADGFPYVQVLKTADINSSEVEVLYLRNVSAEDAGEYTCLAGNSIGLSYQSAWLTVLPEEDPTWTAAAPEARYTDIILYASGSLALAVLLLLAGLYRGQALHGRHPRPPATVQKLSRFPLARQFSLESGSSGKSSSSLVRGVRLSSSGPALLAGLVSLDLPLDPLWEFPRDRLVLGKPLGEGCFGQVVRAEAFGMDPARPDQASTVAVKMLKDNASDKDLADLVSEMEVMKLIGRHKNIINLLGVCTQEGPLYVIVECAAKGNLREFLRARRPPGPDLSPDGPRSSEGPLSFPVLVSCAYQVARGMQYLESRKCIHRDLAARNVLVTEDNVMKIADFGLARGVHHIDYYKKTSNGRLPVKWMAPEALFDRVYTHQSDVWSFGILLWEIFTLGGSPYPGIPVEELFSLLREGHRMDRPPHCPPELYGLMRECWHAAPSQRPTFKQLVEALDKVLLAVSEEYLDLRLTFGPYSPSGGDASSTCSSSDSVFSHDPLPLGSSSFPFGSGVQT

| Structure (SMILES) | IC50 [1] [nM] | IC50 [2] [nM] | IC50 [3] [nM] | other results |
| --- | --- | --- | --- | --- |
| CNc1ncc2c(n1)N(C1CCN(C(=O)/C=C/CN(C)C)CC1)C(=O)N(c1c(Cl)c(OC)cc(OC)c1Cl)C2 | 2 | 56.2 | 5.2 |  |
| COc1cc(OC)c(Cl)c(N2Cc3cnc(NC4CCOC4)nc3N(C3CCN(C(=O)/C=C/CN(C)C)CC3)C2=O)c1Cl (stereo not drawn) | 4 | 70 | 32 |  |
| C=CC(=O)Nc1cccc(CN2C(=O)N(c3c(Cl)c(OC)cc(OC)c3Cl)Cc3cnc(NCCCCN(CC)CC)nc32)c1 | 2.9 | 121 | 277 |  |
| COc1cc(OC)c(Cl)c(N2Cc3cnc(Nc4ccccc4)nc3N(C3CCN(C(=O)/C=C/CN(C)C)CC3)C2=O)c1Cl | 0.65 | 4.14 | 9.73 | IC50 [4]: 1400 nM; IC50 [5]: 2750 nM; IC50 [6]: 1260 nM; IC50 [7]: 1890 nM; IC50 [8]: 2480 nM |
| COc1ccc(Nc2ncc3c(n2)N(C2CCN(C(=O)/C=C/CN(C)C)CC2)C(=O)N(c2c(Cl)c(OC)cc(OC)c2Cl)C3)cc1 | 0.8 | 3 | 0.3 |  |
| CCN(CC)CCCCNc1ncc2cc(-c3cc(OC)cc(OC)c3)c(NC(=O)NC(C)(C)C)nc2n1 [PD-173074] | 12.3 |  | 84.3 |  |
| COc1cc(OC)c(Cl)c(N2Cc3cnc(NC4CCOCC4)nc3N(C3CCN(C(=O)/C=C/CN(C)C)CC3)C2=O)c1Cl | 0.57 | 7.82 | 3.34 |  |
| COc1cc(OC)c(Cl)c(N2Cc3cnc(Nc4cccc(C)c4)nc3N(C3CCN(C(=O)/C=C/CN(C)C)CC3)C2=O)c1Cl | 1.1 | 5.3 | 15.1 |  |
| COc1cc(OC)c(Cl)c(N2Cc3cnc(NC(C)C)nc3N(C3CCN(C(=O)/C=C/CN(C)C)CC3)C2=O)c1Cl | 0.65 | 4.91 | 12.3 |  |
| COc1cccc(Nc2ncc3c(n2)N(C2CCN(C(=O)/C=C/CN(C)C)CC2)C(=O)N(c2c(Cl)c(OC)cc(OC)c2Cl)C3)c1 | 1 | 19.3 | 5.4 |  |
| COc1cc(OC)c(Cl)c(N2Cc3cnc(Nc4cccc(F)c4)nc3N(C3CCN(C(=O)/C=C/CN(C)C)CC3)C2=O)c1Cl | 1.1 | 6.5 | 9 |  |
| COc1cc(OC)c(Cl)c(N2Cc3cnc(NC4CCCCC4)nc3N(C3CCN(C(=O)/C=C/CN(C)C)CC3)C2=O)c1Cl | 0.84 | 13.6 | 14.5 |  |
| COc1cc(OC)c(Cl)c(N2Cc3cnc(N(C)C)nc3N(C3CCN(C(=O)/C=C/CN(C)C)CC3)C2=O)c1Cl | 224 | 2420 | 570 | IC50 [9]: > 1000 nM; IC50 [10]: > 1000 nM |
| COc1ccccc1Nc1ncc2c(n1)N(C1CCN(C(=O)/C=C/CN(C)C)CC1)C(=O)N(c1c(Cl)c(OC)cc(OC)c1Cl)C2 | 3.3 | 39.8 | 27.5 |  |
